ChEMBL document CHEMBL5036356, “Spatial Distribution and Stability of Cholinesterase Inhibitory Protoberberine Alkaloids from Papaver setiferum” (J Nat Prod, 2022)

Key:
Cholinesterase = Cholinesterase (Equus caballus, UniProt P81908); test: Inhibition of horse serum BChE incubated for 5 mins by DTNB reagent based Ellman's method
Procedure, shortened: (§1)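 Enzyme stocks (commercial eel AChE, human recombinant AChE or horse serum BChE) at 0.0075 U/mL in 100 mM potassium phosphate, pH 7.4, added to start the reaction. Acetylthiocholine chloride 1 mM and DTNB 0.5 mM final. Compounds were taken from 5 mg/mL methanol stocks and serially diluted in buffer, with methanol blanks. IC50 reported as mean ± SEM of at least three repeats.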

Acetylcholinesterase [1] = molecular target: Acetylcholinesterase (Electrophorus electricus, UniProt O42275); test: Inhibition of electrical eel AChE using acetylthiocholine chloride as substrate incubated for 5 mins by DTNB reagent based Ellman's method
Procedure, shortened: as §1, with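 “blanks. Rate read at 405 nm, 25 °C, for 5 min.” for “blanks.”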

Acetylcholinesterase [2] = molecular target: Acetylcholinesterase (Homo sapiens, UniProt P22303); test: Inhibition of human recombinant AChE using acetylthiocholine chloride as substrate incubated for 5 mins by DTNB reagent based Ellman's method
Procedure, shortened: as §1, with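 “blanks. Rate read at 405 nm, 25 °C, for 5 min.” for “blanks.”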

Sequence of Cholinesterase (P81908 whole entry): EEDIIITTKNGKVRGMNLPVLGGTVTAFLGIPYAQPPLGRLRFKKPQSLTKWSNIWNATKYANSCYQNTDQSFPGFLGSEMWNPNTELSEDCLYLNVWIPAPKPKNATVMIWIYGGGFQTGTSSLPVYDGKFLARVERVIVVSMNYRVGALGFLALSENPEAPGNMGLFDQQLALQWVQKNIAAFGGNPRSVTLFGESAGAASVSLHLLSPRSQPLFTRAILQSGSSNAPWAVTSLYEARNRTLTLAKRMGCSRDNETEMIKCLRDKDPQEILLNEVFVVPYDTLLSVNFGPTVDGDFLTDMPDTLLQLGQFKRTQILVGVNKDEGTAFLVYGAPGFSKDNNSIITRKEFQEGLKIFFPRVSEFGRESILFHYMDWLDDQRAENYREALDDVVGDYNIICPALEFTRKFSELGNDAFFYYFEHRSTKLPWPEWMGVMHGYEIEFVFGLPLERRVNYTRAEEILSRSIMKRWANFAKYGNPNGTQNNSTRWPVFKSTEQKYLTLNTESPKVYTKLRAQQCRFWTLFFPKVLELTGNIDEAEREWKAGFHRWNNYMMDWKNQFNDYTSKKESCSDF
Sequence of Acetylcholinesterase (Electrophorus electricus, UniProt O42275) (O42275 whole entry): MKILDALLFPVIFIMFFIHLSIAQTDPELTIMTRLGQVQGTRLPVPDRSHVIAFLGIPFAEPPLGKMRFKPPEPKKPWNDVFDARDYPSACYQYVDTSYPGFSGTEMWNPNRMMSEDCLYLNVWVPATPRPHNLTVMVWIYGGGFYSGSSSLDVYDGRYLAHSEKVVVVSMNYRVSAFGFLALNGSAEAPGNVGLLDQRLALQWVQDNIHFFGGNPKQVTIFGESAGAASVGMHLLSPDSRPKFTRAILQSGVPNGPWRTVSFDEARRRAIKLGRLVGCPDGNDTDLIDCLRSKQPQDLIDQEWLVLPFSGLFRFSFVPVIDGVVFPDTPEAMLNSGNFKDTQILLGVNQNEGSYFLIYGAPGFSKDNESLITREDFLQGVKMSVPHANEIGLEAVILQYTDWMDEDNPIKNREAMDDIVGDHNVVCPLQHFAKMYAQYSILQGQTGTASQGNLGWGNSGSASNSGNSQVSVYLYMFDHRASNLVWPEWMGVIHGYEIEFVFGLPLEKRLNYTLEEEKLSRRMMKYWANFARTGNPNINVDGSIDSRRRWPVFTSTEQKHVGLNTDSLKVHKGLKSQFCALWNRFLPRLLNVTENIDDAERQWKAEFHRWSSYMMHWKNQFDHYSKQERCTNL
Sequence of Acetylcholinesterase (Homo sapiens, UniProt P22303) (P22303 whole entry): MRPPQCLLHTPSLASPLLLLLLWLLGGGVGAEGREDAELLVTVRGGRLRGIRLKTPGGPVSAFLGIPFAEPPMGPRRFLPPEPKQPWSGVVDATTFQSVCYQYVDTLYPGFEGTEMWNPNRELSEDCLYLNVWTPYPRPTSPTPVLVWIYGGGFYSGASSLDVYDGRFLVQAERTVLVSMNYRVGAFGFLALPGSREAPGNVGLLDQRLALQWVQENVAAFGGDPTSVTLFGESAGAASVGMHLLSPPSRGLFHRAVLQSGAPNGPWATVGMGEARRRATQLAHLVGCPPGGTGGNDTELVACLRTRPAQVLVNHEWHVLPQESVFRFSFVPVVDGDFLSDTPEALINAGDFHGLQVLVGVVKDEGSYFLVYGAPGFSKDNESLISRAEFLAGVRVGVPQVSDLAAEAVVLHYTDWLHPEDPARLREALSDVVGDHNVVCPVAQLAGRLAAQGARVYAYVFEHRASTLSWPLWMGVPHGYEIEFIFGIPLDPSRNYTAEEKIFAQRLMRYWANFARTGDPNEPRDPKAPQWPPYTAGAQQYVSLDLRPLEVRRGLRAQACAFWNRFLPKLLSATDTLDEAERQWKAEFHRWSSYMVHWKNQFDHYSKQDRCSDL

COC1=C[C@]23CCN(C)[C@H](Cc4ccc(OC)c(O)c42)C3=CC1=O [SALUTARIDINE]
Not Active: Ki (Cholinesterase) | IC50 (Acetylcholinesterase [1]) | Ki (Acetylcholinesterase [1]) | IC50 (Acetylcholinesterase [2]) | Ki (Acetylcholinesterase [2])

COc1cc2c3c(c1O)-c1c(cccc1OC)C[C@@H]3[N+](C)(C)CC2
Not Active: IC50 (Acetylcholinesterase [1]) | Ki (Acetylcholinesterase [1]) | IC50 (Acetylcholinesterase [2]) | Ki (Acetylcholinesterase [2])

COc1cc(C[C@H]2c3cc(O)c(OC)cc3CC[N+]2(C)C)ccc1O
Not Active: Ki (Cholinesterase) | IC50 (Acetylcholinesterase [1]) | Ki (Acetylcholinesterase [1]) | IC50 (Acetylcholinesterase [2]) | Ki (Acetylcholinesterase [2])

O=[N+]([O-])CCc1ccc(O[C@@H]2O[C@H](CO[C@@H]3OC[C@@H](O)[C@H](O)[C@H]3O)[C@@H](O)[C@H](O)[C@H]2O)cc1
Not Active: IC50 (Cholinesterase) | Ki (Cholinesterase) | IC50 (Acetylcholinesterase [1]) | Ki (Acetylcholinesterase [1]) | IC50 (Acetylcholinesterase [2]) | Ki (Acetylcholinesterase [2])

COc1cc2c3c(c1O)-c1c(cccc1OC)C[C@@H]3N(C)CC2
Not Active: IC50 (Acetylcholinesterase [2]) | Ki (Acetylcholinesterase [2])

COc1cc2c(cc1O)[C@H](Cc1ccc(OC)c(OC)c1)[N+](C)(C)CC2
Not Active: Ki (Cholinesterase) | IC50 (Acetylcholinesterase [1]) | Ki (Acetylcholinesterase [1]) | IC50 (Acetylcholinesterase [2]) | Ki (Acetylcholinesterase [2])
